# Test results taken from ChEMBL document CHEMBL2331368, “Inhibitors of HIV-1 attachment. Part 9: an assessment of oral prodrug approaches to improve the plasma exposure of a tetrazole-containing derivative” (Bioorg Med Chem Lett, 2013).
# Key:
# [1] = Oral bioavailability in rat at 5 mg/kg; type: ADME, organism-based; settings: in vivo
# Summary of the method: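 Rat pharmacokinetics used 90% PEG 400/10% EtOH as vehicle. The IV dose was 1 mg/kg and the oral dose 5 mg/kg.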
# [2] = Plasma concentration in rat at 5 mg/kg, po at 30 mins; type: ADME, organism-based; parameters: dose 5 mg/kg, route oral
# Summary of the method: (§1)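 Rats received 5 mg/kg orally in 90% PEG 400/10% EtOH. The parent tetrazole concentration in plasma was measured at 30 and 120 min after dosing. Each value is the average of two rats.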
# [3] = Plasma concentration in rat at 5 mg/kg, po at 120 mins; type: ADME, organism-based; parameters: dose 5 mg/kg, route oral; summary of the method: as §1
# [4] = Cytotoxicity against human HeLa cells by XTT assay; type: cell-based
# Summary of the method: (§2)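 EC50s came from a single-cycle infectivity assay with HIV JRFL pseudotyped virus. CC50s were determined by the method described in an earlier report. Values are means of two or more experiments.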
# [5] = test system: Human immunodeficiency virus 1; assay: Antiviral activity against HIV1 JRFL pseudotyped virions infected in HeLa CD4 CCR5 cells after 48 hrs by luciferase assay; type: functional, organism-based; settings: Human immunodeficiency virus 1, JRFL, HeLa-CD4/CCR5, 48 h; summary of the method: as §2
# [6] = Half life in human liver microsomes assessed in presence of NADPH; type: ADME, Microsome
# [7] = Permeability across human Caco2 cells assessed as drug recovery at pH 6.5; type: ADME, cell-based; settings: caco-2, pH 6.5, read-out: Drug recovery
# Liver microsomes = assay: Prodrug conversion in human liver microsomes assessed as formation of 1-(4-benzoylpiperazin-1-yl)-2-(4-fluoro-7-(2H-tetrazol-5-yl)-1H-indol-3-yl)ethane-1,2-dione in absence of NADPH after 5 mins; type: ADME, Microsome
# Caco-2 = assay: Permeability across human Caco2 cells at pH 6.5; type: ADME, cell-based; settings: caco-2, pH 6.5
SMILES,bioavailability [1] [%],concentration at 0.5 h [2] [ng/mL],concentration at 2 h [3] [ng/mL],EC50 [5] [nM],half-life [6] [min],recovery [7] [%],Drug metabolism (Liver microsomes),permeability (Caco-2),CC50 [4] [nM]
CC(C)C(OC(=O)C(C)(C)C)n1nnc(-c2ccccc2-c2ccc(Cc3c(C4CC4)nc4ccccc4c3C(=O)O)cc2)n1 (configuration not stated),39,,,,,,,,
Cn1nnc(-c2ccc(F)c3c(C(=O)C(=O)N4CCN(C(=O)c5ccccc5)CC4)c[nH]c23)n1,,72,207,20,12,,,,> 300000
O=C(O)c1c(Cc2ccc(-c3ccccc3-c3nn[nH]n3)cc2)c(C2CC2)nc2ccccc12,11,,,,,,,,

# Continued, in another order:
bioavailability [1] [%],concentration at 0.5 h [2] [ng/mL],concentration at 2 h [3] [ng/mL],EC50 [5] [nM],half-life [6] [min],recovery [7] [%],Drug metabolism (Liver microsomes),permeability (Caco-2),SMILES,CC50 [4] [nM]
,261,378,60,,< 70,Active,,CC(=O)OCn1nnc(-c2ccc(F)c3c(C(=O)C(=O)N4CCN(C(=O)c5ccccc5)CC4)c[nH]c23)n1,36000
,60,13,190,,,Active,ND(Insoluble),CC(C)(C)C(=O)OCn1nnc(-c2ccc(F)c3c(C(=O)C(=O)N4CCN(C(=O)c5ccccc5)CC4)c[nH]c23)n1,228000
,19,25,34,,,,,O=C(C(=O)N1CCN(C(=O)c2ccccc2)CC1)c1c[nH]c2c(-c3nn[nH]n3)ccc(F)c12,
